Measured values published in ChEMBL document CHEMBL3351675, “Novel benzenesulfonylureas containing thiophenylpyrazoline moiety as potential antidiabetic and anticancer agents” (Bioorg Med Chem Lett, 2014).
Activity calls are given as the source filed them. The rule behind the calls is not given here.

How the values were obtained:
[1] = Anticancer activity against human COLO205 cells assessed as cell growth level at 10 uM after 48 hrs by sulforhodamine B assay; type: functional, COLO 205
A498 = experiment: Anticancer activity against human A498 cells assessed as cell growth level at 10 uM after 48 hrs by sulforhodamine B assay; type: functional
[2] = Anticancer activity against human HCT116 cells assessed as cell growth level at 10 uM after 48 hrs by sulforhodamine B assay; type: functional, HCT-116
[3] = Anticancer activity against human SKOV3 cells assessed as cell growth level at 10 uM after 48 hrs by sulforhodamine B assay; type: functional, SK-OV-3
[4] = Anticancer activity against human UACC62 cells assessed as cell growth level at 10 uM after 48 hrs by sulforhodamine B assay; type: functional, UACC-62
IGROV-1 = experiment: Anticancer activity against human IGROV1 cells assessed as cell growth level at 10 uM after 48 hrs by sulforhodamine B assay; type: functional
[5] = Anticancer activity against human SF539 cells assessed as cell growth level at 10 uM after 48 hrs by sulforhodamine B assay; type: functional, SF-539
[6] = Anticancer activity against human Hs 578T cells assessed as cell growth level at 10 uM after 48 hrs by sulforhodamine B assay; type: functional
TK-10 = experiment: Anticancer activity against human TK10 cells assessed as cell growth level at 10 uM after 48 hrs by sulforhodamine B assay; type: functional
[7] = Anticancer activity against human RPMI8226 cells assessed as cell growth level at 10 uM after 48 hrs by sulforhodamine B assay; type: functional, RPMI-8226
HOP-62 = experiment: Anticancer activity against human HOP62 cells assessed as cell growth level at 10 uM after 48 hrs by sulforhodamine B assay; type: functional
[8] = Anticancer activity against human HCC2998 cells assessed as cell growth level at 10 uM after 48 hrs by sulforhodamine B assay; type: functional, HCC 2998
A549 = experiment: Anticancer activity against human A549/ATCC cells assessed as cell growth level at 10 uM after 48 hrs by sulforhodamine B assay; type: functional
[9] = Anticancer activity against human UACC257 cells assessed as cell growth level at 10 uM after 48 hrs by sulforhodamine B assay; type: functional, UACC-257
MDA-MB-435 = experiment: Anticancer activity against human MDA-MB-435 cells assessed as cell growth level at 10 uM after 48 hrs by sulforhodamine B assay; type: functional
NCI-H322M = experiment: Anticancer activity against human NCI-H322M cells assessed as cell growth level at 10 uM after 48 hrs by sulforhodamine B assay; type: functional
CCRF-CEM = experiment: Anticancer activity against human CCRF-CEM cells assessed as cell growth level at 10 uM after 48 hrs by sulforhodamine B assay; type: functional
786-0 = experiment: Anticancer activity against human 786-0 cells assessed as cell growth level at 10 uM after 48 hrs by sulforhodamine B assay; type: functional
SK-MEL-5 = experiment: Anticancer activity against human SK-MEL-5 cells assessed as cell growth level at 10 uM after 48 hrs by sulforhodamine B assay; type: functional
HT-29 = experiment: Anticancer activity against human HT-29 cells assessed as cell growth level at 10 uM after 48 hrs by sulforhodamine B assay; type: functional
NCI-H460 = experiment: Anticancer activity against human NCI-H460 cells assessed as cell growth level at 10 uM after 48 hrs by sulforhodamine B assay; type: functional
DU-145 = experiment: Anticancer activity against human DU145 cells assessed as cell growth level at 10 uM after 48 hrs by sulforhodamine B assay; type: functional
KM12 = experiment: Anticancer activity against human KM12 cells assessed as cell growth level at 10 uM after 48 hrs by sulforhodamine B assay; type: functional
NCI-H23 = experiment: Anticancer activity against human NCI-H23 cells assessed as cell growth level at 10 uM after 48 hrs by sulforhodamine B assay; type: functional
M14 = experiment: Anticancer activity against human M14 cells assessed as cell growth level at 10 uM after 48 hrs by sulforhodamine B assay; type: functional
[10] = Anticancer activity against human MOLT4 cells assessed as cell growth level at 10 uM after 48 hrs by sulforhodamine B assay; type: functional, MOLT-4
CAKI-1 = experiment: Anticancer activity against human CAKI-1 cells assessed as cell growth level at 10 uM after 48 hrs by sulforhodamine B assay; type: functional
[11] = Anticancer activity against human NCI-ADR-RES cells assessed as cell growth level at 10 uM after 48 hrs by sulforhodamine B assay; type: functional
SF-268 = experiment: Anticancer activity against human SF268 cells assessed as cell growth level at 10 uM after 48 hrs by sulforhodamine B assay; type: functional
SK-MEL-28 = experiment: Anticancer activity against human SK-MEL-28 cells assessed as cell growth level at 10 uM after 48 hrs by sulforhodamine B assay; type: functional
[12] = Anticancer activity against human SF295 cells assessed as cell growth level at 10 uM after 48 hrs by sulforhodamine B assay; type: functional, SF-295
[13] = Anticancer activity against human HOP92 cells assessed as cell growth level at 10 uM after 48 hrs by sulforhodamine B assay; type: functional, HOP-92
[14] = Anticancer activity against human OVCAR3 cells assessed as cell growth level at 10 uM after 48 hrs by sulforhodamine B assay; type: functional, OVCAR-3
[15] = biological target: Peroxisome proliferator-activated receptor gamma (Mus musculus) (UniProt P37238); experiment: Transactivation of PPARgamma (mouse) expressed in 3T3-L1 cells incubated for 24 hrs by luciferase reporter gene assay relative to rosiglitazone
Peroxisome proliferator-activated receptor gamma (Mus musculus), sequence (P37238 whole entry, looked up): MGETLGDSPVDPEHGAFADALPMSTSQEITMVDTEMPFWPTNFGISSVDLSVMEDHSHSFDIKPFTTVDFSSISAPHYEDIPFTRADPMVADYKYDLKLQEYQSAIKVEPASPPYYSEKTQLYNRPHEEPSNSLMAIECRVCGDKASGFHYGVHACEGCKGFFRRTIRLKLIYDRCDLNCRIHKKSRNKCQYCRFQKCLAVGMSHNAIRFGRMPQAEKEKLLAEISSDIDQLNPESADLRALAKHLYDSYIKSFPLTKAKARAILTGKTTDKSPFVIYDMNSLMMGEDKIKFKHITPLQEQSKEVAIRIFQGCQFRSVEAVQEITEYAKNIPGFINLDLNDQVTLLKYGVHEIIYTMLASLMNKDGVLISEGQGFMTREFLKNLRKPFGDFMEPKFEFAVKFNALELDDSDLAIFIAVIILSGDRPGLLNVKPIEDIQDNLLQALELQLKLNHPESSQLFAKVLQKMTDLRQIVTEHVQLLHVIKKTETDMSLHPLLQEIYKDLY

Rattus norvegicus [16] = experiment: Effect on body weight in Wistar rat model of streptozotocin-induced diabetes at 30 mg/kg, po measured over 15 days; type: ADME, organism-based; set-up: dose 30 mg/kg, route oral; settings: in vivo, 360 h
MCF7 = experiment: Anticancer activity against human MCF7 cells assessed as cell growth level at 10 uM after 48 hrs by sulforhodamine B assay; type: functional
Malme-3M = experiment: Anticancer activity against human MALME-3M cells assessed as cell growth level at 10 uM after 48 hrs by sulforhodamine B assay; type: functional
SNB-19 = experiment: Anticancer activity against human SNB19 cells assessed as cell growth level at 10 uM after 48 hrs by sulforhodamine B assay; type: functional
NCI-H522 = experiment: Anticancer activity against human NCI-H522 cells assessed as cell growth level at 10 uM after 48 hrs by sulforhodamine B assay; type: functional
Rattus norvegicus [17] = experiment: Antidiabetic activity in overnight fasted Wistar rat assessed as reduction in plasma glucose level at 30 mg/kg, po by oral glucose tolerance test; type: functional, organism-based; set-up: dose 30 mg/kg
Procedure, shortened: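 Normal Wistar rats were given a glucose load by the oral glucose tolerance method, and plasma glucose rise was followed after oral test dosing. Glibenclamide was the reference drug. Data are mean ± SEM of six observations versus control, analysed by one-way ANOVA with Dunnett test (p < 0.05, p < 0.01).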

[18] = Anticancer activity against human OVCAR4 cells assessed as cell growth level at 10 uM after 48 hrs by sulforhodamine B assay; type: functional, OVCAR-4
[19] = Anticancer activity against human PC3 cells assessed as cell growth level at 10 uM after 48 hrs by sulforhodamine B assay; type: functional, PC-3
[20] = Anticancer activity against human OVCAR5 cells assessed as cell growth level at 10 uM after 48 hrs by sulforhodamine B assay; type: functional, OVCAR-5
HL-60(TB) = experiment: Anticancer activity against human HL-60(TB) cells assessed as cell growth level at 10 uM after 48 hrs by sulforhodamine B assay; type: functional

**Q.** For COc1ccc(NC(=O)NS(=O)(=O)c2ccc(N3N=C(c4cccs4)CC3c3ccc(C)s3)cc2)cc1 (stereo not drawn), which Activity [1] is on record?
**A.** -63.47%

**Q.** What about the Activity (A498) of the same compound?
**A.** 101.86%

**Q.** And the Activity [2]?
**A.** 98.77%

**Q.** And the Activity [3]?
**A.** 82.55%

**Q.** And the Activity [4]?
**A.** 31%

**Q.** What about the Activity (IGROV-1) of the same compound?
**A.** 108.05%

**Q.** And the Activity [5]?
**A.** 104.31%

**Q.** What about the Activity [6] of the same compound?
**A.** 97.52%

**Q.** And the Activity (TK-10)?
**A.** 96.03%

**Q.** What about the Activity [7] of the same compound?
**A.** 95.29%

**Q.** What about the Activity (HOP-62) of the same compound?
**A.** 81.02%

**Q.** And the Activity [8]?
**A.** 111.31%

**Q.** What about the Activity (A549) of the same compound?
**A.** 5.45%

**Q.** And the Activity [9]?
**A.** 49.98%

**Q.** And the Activity (MDA-MB-435)?
**A.** 52.3%

**Q.** And the Activity (NCI-H322M)?
**A.** 102.37%

**Q.** What about the Activity (CCRF-CEM) of the same compound?
**A.** 88.12%

**Q.** And the Activity (786-0)?
**A.** 100.87%

**Q.** What about the Activity (SK-MEL-5) of the same compound?
**A.** 48.27%

**Q.** What about the Activity (HT-29) of the same compound?
**A.** 119.52%

**Q.** And the Activity (NCI-H460)?
**A.** 108.95%

**Q.** And the Activity (DU-145)?
**A.** 105.62%

**Q.** And the Activity (KM12)?
**A.** 98.51%

**Q.** What about the Activity (NCI-H23) of the same compound?
**A.** 97.55%

**Q.** And the Activity (M14)?
**A.** 52.12%

**Q.** And the Activity [10]?
**A.** 94.7%

**Q.** And the Activity (CAKI-1)?
**A.** 94.74%

**Q.** What about the Activity [11] of the same compound?
**A.** 103.44%

**Q.** And the Activity (SF-268)?
**A.** 97.85%

**Q.** And the Activity (SK-MEL-28)?
**A.** 48.3%

**Q.** And the Activity [12]?
**A.** 104.7%

**Q.** What about the Activity [13] of the same compound?
**A.** 87.06%

**Q.** And the Activity [14]?
**A.** 106.38%

**Q.** And the Activity [15]?
**A.** inactive

**Q.** And the Activity (Rattus norvegicus [16])?
**A.** Non-toxic

**Q.** And the Activity (MCF7)?
**A.** 99.04%

**Q.** And the Activity (Malme-3M)?
**A.** 31.15%

**Q.** And the Activity (SNB-19)?
**A.** 103.16%

**Q.** What about the Activity (NCI-H522) of the same compound?
**A.** 87.33%

**Q.** And the inhibition (Rattus norvegicus [17])?
**A.** Active

**Q.** What about the Activity [18] of the same compound?
**A.** 102.84%

**Q.** What about the Activity [19] of the same compound?
**A.** 96.33%

**Q.** And the Activity [20]?
**A.** 113.48%

**Q.** And the Activity (HL-60(TB))?
**A.** 102.86%

**Q.** What does the source list for Cc1ccc(NC(=O)NS(=O)(=O)c2ccc(N3N=C(c4cccs4)CC3c3ccc(C)s3)cc2)cc1 (stereo not drawn)?
**A.** Activity [1]: -54.62%; Activity (A498): 109%; Activity [2]: 85.12%; Activity [3]: 78.27%; Activity [4]: 40.91%; Activity (IGROV-1): 107.76%; Activity [5]: 98.31%; Activity [6]: 96.05%; Activity (TK-10): 96.78%; Activity [7]: 83.37%; Activity (HOP-62): 76.92%; Activity [8]: 108.61%; Activity (A549): 101.55%; Activity [9]: 61.42%; Activity (MDA-MB-435): 61.95%; Activity (NCI-H322M): 103.57%; Activity (CCRF-CEM): 87.89%; Activity (786-0): 103.79%; Activity (SK-MEL-5): 47.78%; Activity (HT-29): 127.85%; Activity (NCI-H460): 103.16%; Activity (DU-145): 102.33%; Activity (KM12): 97.36%; Activity (NCI-H23): 98.53%; Activity (M14): 58.39%; Activity [10]: 94.41%; Activity (CAKI-1): 95.78%; Activity [11]: 102.87%; Activity (SF-268): 95.62%; Activity (SK-MEL-28): 47.8%; Activity [12]: 100.07%; Activity [13]: 84.91%; Activity [14]: 98.17%; Activity [15]: inactive; Activity (Rattus norvegicus [16]): Non-toxic; Activity (MCF7): 97.09%; Activity (Malme-3M): 40.64%; Activity (SNB-19): 108.18%; Activity (NCI-H522): 91.51%; inhibition (Rattus norvegicus [17]): Active; Activity [18]: 106.4%; Activity [19]: 86.34%; Activity [20]: 114.78%; Activity (HL-60(TB)): 126.37%
